Calls of active or inactive are those of the source. The calls are words filed in the database; no cut-off is given here.
How the values were obtained:
Type in all cases: cell-based
[1] = target: Voltage-gated L-type calcium channel (Rattus norvegicus, UniProt P22002+Q02485+P27732); assay: Inhibition of L-VDCC in rat H9C2 cells assessed as effect on calcium level by Fluo-4 fluorescence assay
FRT = assay: Potentiation of CFTR deltaF508 mutant expressed in FRT cells coexpressing halide sensitive YFP-H148Q/I152L mutant protein assessed as channel activation by iodide influx assay
Outline: (§1)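 FRT cells stably co-expressing ΔF508-CFTR and YFP-H148Q/I152L, held 20–24 h at 27 °C and assayed 48 h after plating. PBS wash, then 30 min with forskolin plus compound. 14-s YFP read (ex 500, em 535 nm) around iodide injection (100 mM final). Initial slope dF/dt extrapolated by exponential fit of final 10 s. Dose–response Hill fit gave apparent Kd and maximal effect.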

[2] = Binding affinity to CFTR deltaF508 mutant expressed in FRT cells coexpressing halide sensitive YFP-H148Q/I152L mutant protein by iodide influx assay; outline: as §1

In the case of COC(=O)C1=C(C)NC(C)=C(C(=O)OC)C1c1ccc(C)o1, the “inhibition (INH)” value [1] is reported as “Not Active”, the Activity (FRT) is reported as “Active” and the Kd [2] is reported as 6 µM. It also gave a pKd [2] of 5.22.
With CCOC(=O)C1=C(C)NC(C)=C(C(=O)OCC)C1c1sccc1C the Kd [2] was 5.7 µM and the pKd [2] was 5.24.
In the case of COC(=O)CSc1ccsc1C1C(C(=O)OCc2ccccc2)=C(C)NC(C)=C1C(=O)OCc1ccccc1, the Activity (FRT) is reported as “Active” and the Kd [2] is reported as 0.3 µM.
For COC(=O)C1=C(C)NC(C)=C(C(=O)OC)C1c1sccc1C, the Activity (FRT) was “inactive”, the Kd [2] was 3.1 µM and the pKd [2] was 5.51.
In the case of COC(=O)C1=C(C)NC(C)=C(C(=O)OC)C1c1ccc([N+](=O)[O-])s1, the Activity (FRT) is reported as “Active” and the Kd [2] is reported as 8.3 µM.
With CC1=C(C(=O)OCc2ccccc2)C(c2sccc2C)C(C(=O)OCc2ccccc2)=C(C)N1 the Activity (FRT) was “Active”, the Kd [2] was 0.7 µM and the pKd [2] was 6.15.
In the case of C=CCOC(=O)C1=C(C)NC(C)=C(C(=O)OCC=C)C1c1sccc1C, the Activity (FRT) is reported as “Active”, the Kd [2] is reported as 1 µM and the pKd [2] is reported as 6.
With CCOC(=O)C1=C(C)NC(C)=C(C(=O)OCc2ccccc2)C1c1sccc1C (stereo unspecified) the “inhibition (INH)” value [1] was “Active”, the Kd [2] was 0.5 µM and the pKd [2] was 6.3.
In the case of COC(=O)C1=C(C)NC(C)=C(C(=O)OC)C1c1ccc(C)s1, the “inhibition (INH)” value [1] is reported as “Not Active”, the Activity (FRT) is reported as “Active” and the Kd [2] is reported as 6 µM. For the same compound, the pKd [2] was 5.22.
In the case of C=CCOC(=O)C1=C(C)NC(C)=C(C(=O)OCC)C1c1sccc1C (stereo unspecified), the “inhibition (INH)” value [1] is reported as “Active”, the Kd [2] is reported as 0.3 µM and the pKd [2] is reported as 6.52.
Compound C=CCOC(=O)C1=C(C)NC(C)=C(C(=O)OCC=C)C1c1ccc([N+](=O)[O-])s1 has a Kd [2] of 3.8 µM.
With COC(=O)C1=C(C)NC(C)=C(C(=O)OC)C1c1cccs1 the “inhibition (INH)” value [1] was “Not Active”, the Kd [2] was 9.5 µM and the pKd [2] was 5.02.
In the case of CC1=C(C(=O)OCc2ccccc2)C(c2ccc([N+](=O)[O-])s2)C(C(=O)OCc2ccccc2)=C(C)N1, the Kd [2] is reported as 13.1 µM and the pKd [2] is reported as 4.88.
In the case of O=c1c(-c2ccc(O)cc2)coc2cc(O)cc(O)c12 [GENISTEIN], the Kd [2] is reported as 16.7 µM.
With C=CCOC(=O)C1=C(C)NC(C)=C(C(=O)OCC=C)C1c1sccc1SCC(=O)OC the Activity (FRT) was “Active”, the Kd [2] was 1.3 µM and the pKd [2] was 5.89.
In the case of CC1=C(C(=O)OCc2ccccc2)C(c2cc(-c3ccccc3)cs2)C(C(=O)OCc2ccccc2)=C(C)N1, the Activity (FRT) is reported as “Active”, the Kd [2] is reported as 16.5 µM and the pKd [2] is reported as 4.8.
In the case of C=CCOC(=O)C1=C(C)NC(C)=C(C(=O)OCC=C)C1c1cc(-c2ccccc2)cs1, the Activity (FRT) is reported as “Active”, the Kd [2] is reported as 1.5 µM and the pKd [2] is reported as 5.82.
With CCOC(=O)C1=C(C)NC(C)=C(C(=O)OCc2ccccc2)C1c1sccc1SCC(=O)OC (stereo unspecified) the “inhibition (INH)” value [1] was “Active”, the Kd [2] was 0.3 µM and the pKd [2] was 6.52.
For C=CCOC(=O)C1=C(C)NC(C)=C(C(=O)OCC)C1c1sccc1SCC(=O)OC (stereo unspecified), the “inhibition (INH)” value [1] was “Active”, the Kd [2] was 1.9 µM and the pKd [2] was 5.72.

Reference: ChEMBL document CHEMBL1153087, “Synthesis of 4-thiophen-2'-yl-1,4-dihydropyridines as potentiators of the CFTR chloride channel” (Bioorg Med Chem, 2009)
